This is an account of results in ChEMBL document CHEMBL3994571, “Caffeoyl Triterpenoid Esters as Potential Anti-ischemic Stroke Agents from Celastrus orbiculatus” (J Nat Prod, 2016).

Calls of active or inactive are those of the source. No cut-off for these calls is given here.

Data set [1] concerns SH-SY5Y. The data set can be described thus: Neuroprotective activity against oxygen glucose deprivation-induced cell death in human SH-SY5Y cells assessed as increase in cell viability at 10 uM treated at beginning of 24 hrs reoxygenation period by MTT assay. Format: functional, cell-based. The procedure, abridged: (§1)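 SH-SY5Y cells seeded at 2 × 10⁴ cells/well. Medium replaced by glucose-free EBSS (pH 7.4), then 1 h hypoxia (85% N₂, 10% H₂, 5% CO₂, 37 °C). Reoxygenated under normal culture for 24 h, compound added at start of reoxygenation. MTT read at 490 nm, given as % of non-OGD control. Mean ± SEM from three independent experiments.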

For data set [2], the system named is SH-SY5Y. The data set can be described thus: Cytotoxicity against human SH-SY5Y cells at 1 to 10 uM after 24 hrs by MTT assay. Format: cell-based. In outline:
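SH-SY5Y cells grown in 1:1 MEM/F12 with 10% FBS and penicillin/streptomycin at 37 °C, 5% CO₂. Seeded at 2 × 10⁴ cells/well. Normal cells without OGD exposed to compound. Viability by MTT: 3 h at 37 °C in dark, formazan dissolved in DMSO, absorbance at 490 nm.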

Data set [3] has as its system SH-SY5Y. The data set can be described thus: Neuroprotective activity against oxygen glucose deprivation-induced cell death in human SH-SY5Y cells assessed as increase in cell viability treated at beginning of 24 hrs reoxygenation period by MTT assay. Format: functional, cell-based. In outline: as §1
Background: Tetrazolium assays rely on reduction of a dye to a coloured formazan, in cell work by metabolically active cells.

Data set [4] deals with Rattus norvegicus. Nature of the data set: Neuroprotective activity against middle cerebral artery occlusion-induced Sprague-Dawley rat ischemic stroke model assessed as decrease in brain infarct volume at 10 mg/kg, iv dosed 2 hrs post onset of ischemia measured after 24 hrs of reperfusion by TTC staining based assay relative to control. Format: functional. More on the design: scale not given: the % may be the effect or the level left. The procedure, abridged: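 Male Sprague-Dawley rats, 230–280 g, under chloral hydrate (400 mg/kg i.p.). Left MCA occluded 2 h by 4-0 nylon filament, then reperfused; body temperature kept at 37.0 ± 0.5 °C. Edaravone as positive control. After 24 h reperfusion, 2 mm coronal sections stained with 1% TTC for 15 min, then fixed in 4% paraformaldehyde. White tissue scored as infarct. n = 11–14.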

Data set [5] has as its system Rattus norvegicus. Nature of the data set: Neuroprotective activity against middle cerebral artery occlusion-induced Sprague-Dawley rat ischemic stroke model assessed as reduction in neurological score at 10 mg/kg, iv dosed 2 hrs post onset of ischemia measured after 24 hrs of reperfusion […]. Format: functional, organism-based. The procedure, abridged:
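Male Sprague-Dawley rats, 230–280 g, given 2 h filament MCAO under chloral hydrate anaesthesia, then reperfused. Edaravone as positive control. After 24 h reperfusion, deficits rated by modified Neurological Severity Score on an 18-point scale (motor, visual, tactile); higher means worse. n = 11–14.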

For data set [6], the system named is SH-SY5Y. Nature of the data set: Neuroprotective activity against oxygen glucose deprivation-induced cell death in human SH-SY5Y cells assessed as cell viability at 10 uM treated at beginning of 24 hrs reoxygenation period by MTT assay (reference value: 55.05 +/- 2.03%). Format: functional. Conditions: read-out: Activity. The procedure, abridged: as §1
Data set [7] concerns SH-SY5Y. Nature of the data set: Neuroprotective activity in human SH-SY5Y cells assessed as reduction in oxygen glucose deprivation-induced morphological damage at 5 to 10 uM treated at beginning of 24 hrs reoxygenation period. Format: functional, cell-based. In outline:
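SH-SY5Y cells exposed to 1 h OGD in glucose-free EBSS (pH 7.4) under 85% N₂/10% H₂/5% CO₂ at 37 °C, then 24 h reoxygenation. Compound added after OGD at reoxygenation onset. Dendrite fragmentation and cell number assessed by morphological observation.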

Consider `C[C@H]1C(=O)CC[C@@H]2[C@]1(C)CC[C@H]1[C@@]2(C)CC[C@@]2(C)[C@@H]3C[C@](C)(COC(=O)/C=C/c4ccc(O)cc4)CC[C@]3(C)CC[C@]12C`, for which the result in data set [1] was inactive.

In the case of `C[C@H]1C(=O)CC[C@@H]2[C@]1(C)CC[C@H]1[C@@]2(C)CC[C@@]2(C)[C@@H]3C[C@](C)(COC(=O)/C=C/c4ccc(O)c(O)c4)CC[C@]3(C)CC[C@]12C`, the Activity result was “Non-Toxic” in data set [2], “Dose-dependent effect” in data set [3] and 14.2% in data set [4]. The result in data set [5], in data set [1] and in data set [7] was Active. In addition, the viability at 10 µM in data set [6] was found to be 115%.
